Reference: the array DNA melting data of Ke et al. (doi:10.1101/2024.01.08.574731)

What was measured:
[1] = melting temperature; fluorescence melt of hairpins on a sequencing array, two-state fit, raised by 9.35 °C to match UV melts; details: sodium 0.088 M
Outline: (§1)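 Hairpins were imaged by Cy3 fluorescence on a sequenced MiSeq flow cell with annealed Cy3 and quencher oligos, in 50 mM Na-HEPES pH 8.0, 25 mM NaCl, in 2.5 °C steps up to 60 °C. Bootstrapped two-state fits of normalised signals gave melting temperature and folding enthalpy. Four replicates were combined by inverse variance, and fitted temperatures were raised by 9.35 °C to match UV melts.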

[2] = folding enthalpy; higher = less favourable; fluorescence melt of hairpins on a sequencing array, two-state fit; details: sodium 0.088 M
Outline: as §1

Sequence	Tm [1]	folding enthalpy [2]
GCATACCGAAAGGTCTGC (((.(((....))).)))	51.4 °C	-33.5 kcal/mol
GCGGGTCCGAAAGGACGC (((..(((....))))))	52.5 °C	-11.3 kcal/mol
GACGTTGGAAACAGCGTC ((((.((....)).))))	52.1 °C	-39.6 kcal/mol
GGAGGGCGAAAGCCTCC (((.(((....))))))	61.9 °C	-18.7 kcal/mol
GCTTACGAAAGTATGAGC ((((((....)))..)))	34.7 °C	-20.5 kcal/mol
GGATTCCGAAAGGATCC (((.(((....))))))	49.6 °C	-29.1 kcal/mol
GTATAGTCGAAAGACTAC (((..(((....))))))	32.6 °C	-11.9 kcal/mol
GGAAGAGGAAACTCTTTC (.(((((....))))).)	37.3 °C	-27 kcal/mol
GCCCGTCGAAAGACCGGC (((.(((....))).)))	52.6 °C	-38.4 kcal/mol
GGTTAAGGAAACTTAACC (((((((....)))))))	52.7 °C	-38.5 kcal/mol
GAAGCGACGAAAGTCTTC (((..(((....))))))	27.9 °C	-9.61 kcal/mol
GATCTGTCACCAGATC ((((((....))))))	49.4 °C	-39.4 kcal/mol
GCAGACGGAAACGTCTAC (.(((((....))))).)	42.7 °C	-14.1 kcal/mol
GGGCTCGAAAGAGAGCCC ((((((....)))..)))	66.2 °C	-35.3 kcal/mol
GATCCGTCATCGGATC ((((((....))))))	59.3 °C	-39 kcal/mol
GATCGGGCCGCCGATC ((((((....))))))	59.1 °C	-37.2 kcal/mol
GCGGATGTCCGC ((((....))))	57.5 °C	-22.7 kcal/mol
GGGAGTGGAAACACCCCC (((.(((....))).)))	49.2 °C	-19 kcal/mol
GATCAAACAGTTGATC ((((((....))))))	38.5 °C	-25.8 kcal/mol
GTACTCGAAAGAGCGTAC ((((((....)))..)))	28.5 °C	-10.7 kcal/mol
GCTTTCGAAAGAAAAGC ((((((....))).)))	46.6 °C	-31.3 kcal/mol
GCAAGATCGAAAGATTGC (((..(((....))))))	38 °C	-21.3 kcal/mol
GCATCACGAAAGTGTGC (((.(((....))))))	56 °C	-39.2 kcal/mol

Sequence	Tm [1]	folding enthalpy [2]
GGTATCGAAAGATTAACC ((((((....)))..)))	30.3 °C	-17 kcal/mol
GTATTGGGAAACTAATAC (((((.(....).)))))	34.8 °C	-22.2 kcal/mol
GCCCTGCGAAAGCAGGC (((.(((....))))))	65.1 °C	-8.08 kcal/mol
GATGGGGGAAACCCCACC (.(((((....))))).)	39.9 °C	-12.6 kcal/mol
GAGGTAGGAAACTGCCTC ((((.((....)).))))	49.9 °C	-37.1 kcal/mol
GTACATGGAAACACGTAC ((((.((....)).))))	36.2 °C	-21.9 kcal/mol
GTGGATGGAAACATCTGC (..((((....))))..)	37.6 °C	-23 kcal/mol
GCGAGACGAAAGTCACGC (((.(((....))).)))	68.5 °C	-31.5 kcal/mol
GTTAGCGAAAGCTAAAAC ((((((....)))..)))	33.4 °C	-13.2 kcal/mol
GCCATACGAAAGTAGGGC (((.(((....))).)))	60.5 °C	-38 kcal/mol
GCTTTTACGAAAGTAAGC (((..(((....))))))	33.2 °C	-14.7 kcal/mol
GCACTGCGAAAGCAAAGC ((..(((....)))..))	37.1 °C	-13.2 kcal/mol
GGTACCGAAAGGTGTACC ((((((....)))..)))	46.6 °C	-22.5 kcal/mol
GGCTCCGAAAGGATGCC ((((((....))).)))	62.6 °C	-31 kcal/mol
GCCCAAGGAAACCTAGGC (((.(.(....).).)))	32.8 °C	-22.2 kcal/mol
CGCCCGGAAACGGATGCG ((((((....)))..)))	48.4 °C	-25 kcal/mol
GCGACCGAAAGGTGCCGC ((((((....)))..)))	50.4 °C	-15.6 kcal/mol
GTTAGACGAAAGTCGAAC (((.(((....))).)))	52.4 °C	-23.5 kcal/mol
GCGTCGCGAAAGCACCGC (((..((....))..)))	53.9 °C	-20.8 kcal/mol
GTACGACCGAAAGGTTAC (((..(((....))))))	19.8 °C	-8.91 kcal/mol
GACAACACGAAAGTGGTC (((..(((....))))))	39.8 °C	-16 kcal/mol
GCCCTCGAAAGAGCGGGC ((((((....)))..)))	50.1 °C	-29.2 kcal/mol
GCCTGCGGAAACACAGGC (((((.(....).)))))	52.4 °C	-40.8 kcal/mol

Sequence	Tm [1]	folding enthalpy [2]
GAGTTCGGAAACGGATTC ((.(.((....)).).))	27.3 °C	-17.4 kcal/mol
GCGGAGATCCGC ((((....))))	54.2 °C	-26.2 kcal/mol
GATCCGACTCCGGATC ((((((....))))))	55.1 °C	-44.3 kcal/mol
GAGGGTGGAAACGCCTTC ((.((.(....).)).))	34.1 °C	-25.7 kcal/mol
GCTGCAGGAAACTGCGGC ((.((((....)))).))	61.6 °C	-41.5 kcal/mol
GGACCAGGAAACTAGTCC ((((.((....)).))))	36.4 °C	-26.9 kcal/mol
GACGAGGGAAACCTCGCC (.(((((....))))).)	52.3 °C	-14.3 kcal/mol
GATCGGCAGGCCGATC ((((((....))))))	66.8 °C	-34.9 kcal/mol
GTATAGGGAAACCTGTAC (((.(((....))).)))	39.2 °C	-30.3 kcal/mol
GATCGATTGATCGATC ((((((....))))))	54.8 °C	-45.5 kcal/mol
GTGCCGGGAAACCGGTAC ((.((((....)))).))	57.2 °C	-30.3 kcal/mol
GTAGACGAAAGTCCCTAC ((((((....)))..)))	19.7 °C	-7.5 kcal/mol
GTAGCACGAAAGTGTAC (((.(((....))))))	40.4 °C	-14.2 kcal/mol
GTCGGGGGAAACCTCGAC ((((.((....)).))))	55.5 °C	-44.2 kcal/mol
GATCATAAATATGATC ((((((....))))))	45.2 °C	-41.4 kcal/mol
GTCAGTGGAAACATTGAC ((((.((....)).))))	45.3 °C	-29.2 kcal/mol
GCAAGGTCGAAAGACTGC (((..(((....))))))	40.5 °C	-19.1 kcal/mol
GTATGCGAAAGCAGATAC ((((((....)))..)))	36.7 °C	-12.9 kcal/mol
GAAGATGAAAATCTTC ((((((....))))))	48.4 °C	-28.1 kcal/mol
GAACGCGGAAACGCGCTC ((.((((....)))).))	50.3 °C	-15.1 kcal/mol
GATCTTAAGGAAGATC ((((((....))))))	39.1 °C	-23.1 kcal/mol
GCTAACGAAAGTTTAAGC ((((((....)))..)))	35.5 °C	-19 kcal/mol
GCCTGCGAAAGCAAGGGC ((((((....)))..)))	61.3 °C	-18.7 kcal/mol
